Assay results published in ChEMBL document CHEMBL4014355 (J Med Chem, 2017).
The source made the active and inactive calls. The rule behind the calls is not given here. Bridge positions count the residues as written; N and C are the ends. Square brackets hold non-standard residues; d marks the D form. Peptide text beside a SMILES is read from it. * marks the point of attachment. Arg(Me2s) = CN=C(NC)NCCC[C@H](N)C(=O)O; Arg(Me) = CNC(=N)NCCC[C@H](N)C(=O)O; d(αMeK) = C[C@@](N)(CCCCN)C(=O)O; dPhg = N[C@@H](C(=O)O)c1ccccc1; dOrn = NCCC[C@@H](N)C(=O)O; dDab = NCC[C@@H](N)C(=O)O; Isobutyryl = CC(C)C(=O)*; dDap = NC[C@@H](N)C(=O)O; Abu = CC[C@H](N)C(=O)O

Experiments:
MV4-11 [1] = test: Cytotoxicity against human MV4-11 cells harboring MLL-AF4 fusion protein assessed as cell growth inhibition after 4 days by WST8 assay; format: functional, cell-based; conditions: MV4-11, 96 h
Outline: (§1)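 Cells (MOLM-13 with MLL-AF9, MV4-11 with MLL-AF4, HL-60 with no MLL fusion) seeded at 1 × 10^4 cells/well and exposed to a range of inhibitor concentrations for 4 days, with 0.2% DMSO final in the medium. Viability was read by WST-8 kit. Three independent experiments, each in triplicate.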

MOLM-13 [2] = test: Cytotoxicity against human MOLM13 cells harboring MLL-AF9 fusion protein assessed as cell growth inhibition after 4 days by WST8 assay; format: functional, cell-based; conditions: MOLM-13, 96 h; outline: as §1
HL-60 = test: Cytotoxicity against human HL60 cells lacking MLL translocation assessed as cell growth inhibition after 4 days by WST8 assay; format: cell-based; conditions: HL-60, 96 h; outline: as §1
[3] = target: MLL1-ASH2L/RbBP5/WDR5/DPY30 (Homo sapiens, UniProt P61964); test: Inhibition of human N-terminal GST-tagged MLL1 (3735 to 3973 residues) interaction with human full length N-terminal 6xHis-tagged ASH2L/N-terminal 6xHis-tagged human full length RbBP5/human N-terminal 6xHis-tagged WDR5/human full length N-terminal 6xHis-tagged DPY30 assessed as decrease in H3K4me1-2 methylation preincubated for 30 mins followed by SAM/nucleosome mixture addition measured after 120 mins in absence of light by AlphaLISA assay; format: protein assay
[4] = Inhibition of 5-FAM tracer binding to WDR5 delta23 mutant (24 to 334 residues) (unknown origin) expressed in Escherichia coli Rosetta 2 (DE3) cells after 3 hrs by fluorescence polarization assay; design: species or system Homo sapiens
[5] = Half life in rat microsomes; format: ADME, Microsome
[6] = Half life in mouse microsomes; format: ADME, Microsome
[7] = Half life in human microsomes; format: ADME, Microsome
[8] = Selectivity ratio of IC50 for human HL60 cells lacking MLL translocation to IC50 for human MV4-11 cells harboring MLL-AF4 fusion protein
[9] = Selectivity ratio of IC50 for human HL60 cells lacking MLL translocation to IC50 for human MOLM13 cells harboring MLL-AF9 fusion protein
[10] = target: Histone-lysine N-methyltransferase 2C (Homo sapiens) (UniProt Q8NEZ4); test: Inhibition of MLL3 (unknown origin) H3K4 methyltransferase activity using biotinyl-H3 peptide (1 to 21 residues) and using [3H]-S adenosylmethionine as methyl donor up to 100 uM after 1 hr by scintillation counting
[11] = target: Histone-lysine N-methyltransferase 2D (Homo sapiens) (UniProt O14686); test: Inhibition of MLL4 (unknown origin) H3K4 methyltransferase activity using biotinyl-H3 peptide (1 to 21 residues) and using [3H]-S adenosylmethionine as methyl donor up to 100 uM after 1 hr by scintillation counting
MOLM-13 [12] = test: Cytotoxicity against human MOLM13 cells harboring MLL-AF9 fusion protein assessed as cell growth inhibition at 0.10 uM after 7 days by WST8 assay; format: functional; conditions: MOLM-13, 168 h, read-out: GI
[13] = target: Histone-lysine N-methyltransferase 2B (Homo sapiens) (UniProt Q9UMN6); test: Inhibition of MLL2 (unknown origin) H3K4 methyltransferase activity using biotinyl-H3 peptide (1 to 21 residues) and using [3H]-S adenosylmethionine as methyl donor up to 100 uM after 1 hr by scintillation counting
Chain of Histone-lysine N-methyltransferase 2B (Homo sapiens) (Q9UMN6 whole entry, the tested form may be a part): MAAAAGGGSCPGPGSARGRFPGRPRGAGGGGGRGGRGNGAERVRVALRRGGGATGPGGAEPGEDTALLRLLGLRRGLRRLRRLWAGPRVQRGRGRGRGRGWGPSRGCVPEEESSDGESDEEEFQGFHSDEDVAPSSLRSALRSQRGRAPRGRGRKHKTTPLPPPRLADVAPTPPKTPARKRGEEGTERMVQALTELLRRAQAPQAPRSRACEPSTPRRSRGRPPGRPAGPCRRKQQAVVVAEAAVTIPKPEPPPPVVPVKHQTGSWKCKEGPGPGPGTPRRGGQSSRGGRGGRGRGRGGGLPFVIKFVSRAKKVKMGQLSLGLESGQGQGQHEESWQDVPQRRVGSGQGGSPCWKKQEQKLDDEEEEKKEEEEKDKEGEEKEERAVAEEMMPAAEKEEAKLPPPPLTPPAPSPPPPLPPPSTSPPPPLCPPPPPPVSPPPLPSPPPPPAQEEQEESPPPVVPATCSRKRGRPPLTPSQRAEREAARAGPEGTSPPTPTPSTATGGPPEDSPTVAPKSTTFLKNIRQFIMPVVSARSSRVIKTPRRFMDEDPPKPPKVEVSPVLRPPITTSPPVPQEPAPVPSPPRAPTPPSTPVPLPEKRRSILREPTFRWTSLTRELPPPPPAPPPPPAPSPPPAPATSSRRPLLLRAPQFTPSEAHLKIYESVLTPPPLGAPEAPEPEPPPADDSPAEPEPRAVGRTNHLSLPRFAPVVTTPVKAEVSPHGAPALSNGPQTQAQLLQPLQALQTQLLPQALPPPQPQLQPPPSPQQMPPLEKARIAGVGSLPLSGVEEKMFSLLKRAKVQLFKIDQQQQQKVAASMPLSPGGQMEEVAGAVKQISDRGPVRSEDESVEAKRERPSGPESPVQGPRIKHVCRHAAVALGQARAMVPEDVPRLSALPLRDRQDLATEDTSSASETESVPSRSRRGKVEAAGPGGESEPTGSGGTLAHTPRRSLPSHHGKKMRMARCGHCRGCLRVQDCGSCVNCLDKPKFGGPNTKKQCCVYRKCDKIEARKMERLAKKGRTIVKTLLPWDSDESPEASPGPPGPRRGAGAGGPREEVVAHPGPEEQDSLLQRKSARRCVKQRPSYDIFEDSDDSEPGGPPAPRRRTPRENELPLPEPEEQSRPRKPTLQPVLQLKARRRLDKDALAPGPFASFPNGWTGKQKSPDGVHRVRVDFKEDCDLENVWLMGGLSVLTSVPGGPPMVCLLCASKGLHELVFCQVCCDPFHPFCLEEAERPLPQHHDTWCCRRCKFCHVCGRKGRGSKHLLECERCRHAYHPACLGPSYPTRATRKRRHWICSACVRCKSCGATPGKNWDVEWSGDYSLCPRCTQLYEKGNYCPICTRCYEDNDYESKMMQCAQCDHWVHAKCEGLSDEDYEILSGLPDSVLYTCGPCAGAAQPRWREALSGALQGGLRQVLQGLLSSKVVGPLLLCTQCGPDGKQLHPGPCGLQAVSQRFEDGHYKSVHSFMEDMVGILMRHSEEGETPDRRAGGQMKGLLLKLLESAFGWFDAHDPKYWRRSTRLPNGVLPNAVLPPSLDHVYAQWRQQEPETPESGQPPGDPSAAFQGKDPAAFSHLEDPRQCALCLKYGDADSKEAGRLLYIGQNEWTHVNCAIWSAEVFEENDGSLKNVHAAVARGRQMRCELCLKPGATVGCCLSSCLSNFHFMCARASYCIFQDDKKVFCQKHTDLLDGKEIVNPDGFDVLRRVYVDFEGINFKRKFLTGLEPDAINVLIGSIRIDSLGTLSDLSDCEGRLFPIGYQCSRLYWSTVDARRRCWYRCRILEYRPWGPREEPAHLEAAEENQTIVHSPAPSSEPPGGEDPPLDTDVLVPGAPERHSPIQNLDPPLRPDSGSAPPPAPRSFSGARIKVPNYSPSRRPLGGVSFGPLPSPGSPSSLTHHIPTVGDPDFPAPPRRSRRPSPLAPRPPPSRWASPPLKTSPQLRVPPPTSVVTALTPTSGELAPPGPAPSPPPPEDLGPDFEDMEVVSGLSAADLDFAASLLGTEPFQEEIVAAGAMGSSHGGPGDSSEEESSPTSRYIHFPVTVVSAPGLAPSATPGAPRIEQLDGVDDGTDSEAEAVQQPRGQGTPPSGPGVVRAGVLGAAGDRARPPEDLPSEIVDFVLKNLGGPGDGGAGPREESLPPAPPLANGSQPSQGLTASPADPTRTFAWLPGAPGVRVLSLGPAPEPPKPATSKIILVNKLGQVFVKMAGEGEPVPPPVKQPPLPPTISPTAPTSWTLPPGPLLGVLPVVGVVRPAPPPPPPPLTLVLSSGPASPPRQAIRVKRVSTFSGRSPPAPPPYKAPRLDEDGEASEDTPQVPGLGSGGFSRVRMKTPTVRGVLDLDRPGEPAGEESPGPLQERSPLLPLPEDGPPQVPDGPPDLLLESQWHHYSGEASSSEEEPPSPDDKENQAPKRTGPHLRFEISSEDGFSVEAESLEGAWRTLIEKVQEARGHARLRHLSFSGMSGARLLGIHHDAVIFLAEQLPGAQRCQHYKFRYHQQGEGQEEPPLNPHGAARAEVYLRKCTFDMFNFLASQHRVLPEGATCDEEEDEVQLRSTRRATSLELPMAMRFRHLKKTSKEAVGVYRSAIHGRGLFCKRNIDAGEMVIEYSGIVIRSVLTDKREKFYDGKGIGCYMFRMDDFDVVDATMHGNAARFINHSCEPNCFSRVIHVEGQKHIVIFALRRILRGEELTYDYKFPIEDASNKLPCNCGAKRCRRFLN

[14] = target: Histone-lysine N-methyltransferase SETD1B (Homo sapiens) (UniProt Q9UPS6); test: Inhibition of […] (unknown origin) H3K4 methyltransferase activity using biotinyl-H3 peptide (1 to 21 residues) and using [3H]-S adenosylmethionine as methyl donor up to 100 uM after 1 hr by scintillation counting
Chain of Histone-lysine N-methyltransferase SETD1B (Homo sapiens) (Q9UPS6 whole entry, the tested form may be a part): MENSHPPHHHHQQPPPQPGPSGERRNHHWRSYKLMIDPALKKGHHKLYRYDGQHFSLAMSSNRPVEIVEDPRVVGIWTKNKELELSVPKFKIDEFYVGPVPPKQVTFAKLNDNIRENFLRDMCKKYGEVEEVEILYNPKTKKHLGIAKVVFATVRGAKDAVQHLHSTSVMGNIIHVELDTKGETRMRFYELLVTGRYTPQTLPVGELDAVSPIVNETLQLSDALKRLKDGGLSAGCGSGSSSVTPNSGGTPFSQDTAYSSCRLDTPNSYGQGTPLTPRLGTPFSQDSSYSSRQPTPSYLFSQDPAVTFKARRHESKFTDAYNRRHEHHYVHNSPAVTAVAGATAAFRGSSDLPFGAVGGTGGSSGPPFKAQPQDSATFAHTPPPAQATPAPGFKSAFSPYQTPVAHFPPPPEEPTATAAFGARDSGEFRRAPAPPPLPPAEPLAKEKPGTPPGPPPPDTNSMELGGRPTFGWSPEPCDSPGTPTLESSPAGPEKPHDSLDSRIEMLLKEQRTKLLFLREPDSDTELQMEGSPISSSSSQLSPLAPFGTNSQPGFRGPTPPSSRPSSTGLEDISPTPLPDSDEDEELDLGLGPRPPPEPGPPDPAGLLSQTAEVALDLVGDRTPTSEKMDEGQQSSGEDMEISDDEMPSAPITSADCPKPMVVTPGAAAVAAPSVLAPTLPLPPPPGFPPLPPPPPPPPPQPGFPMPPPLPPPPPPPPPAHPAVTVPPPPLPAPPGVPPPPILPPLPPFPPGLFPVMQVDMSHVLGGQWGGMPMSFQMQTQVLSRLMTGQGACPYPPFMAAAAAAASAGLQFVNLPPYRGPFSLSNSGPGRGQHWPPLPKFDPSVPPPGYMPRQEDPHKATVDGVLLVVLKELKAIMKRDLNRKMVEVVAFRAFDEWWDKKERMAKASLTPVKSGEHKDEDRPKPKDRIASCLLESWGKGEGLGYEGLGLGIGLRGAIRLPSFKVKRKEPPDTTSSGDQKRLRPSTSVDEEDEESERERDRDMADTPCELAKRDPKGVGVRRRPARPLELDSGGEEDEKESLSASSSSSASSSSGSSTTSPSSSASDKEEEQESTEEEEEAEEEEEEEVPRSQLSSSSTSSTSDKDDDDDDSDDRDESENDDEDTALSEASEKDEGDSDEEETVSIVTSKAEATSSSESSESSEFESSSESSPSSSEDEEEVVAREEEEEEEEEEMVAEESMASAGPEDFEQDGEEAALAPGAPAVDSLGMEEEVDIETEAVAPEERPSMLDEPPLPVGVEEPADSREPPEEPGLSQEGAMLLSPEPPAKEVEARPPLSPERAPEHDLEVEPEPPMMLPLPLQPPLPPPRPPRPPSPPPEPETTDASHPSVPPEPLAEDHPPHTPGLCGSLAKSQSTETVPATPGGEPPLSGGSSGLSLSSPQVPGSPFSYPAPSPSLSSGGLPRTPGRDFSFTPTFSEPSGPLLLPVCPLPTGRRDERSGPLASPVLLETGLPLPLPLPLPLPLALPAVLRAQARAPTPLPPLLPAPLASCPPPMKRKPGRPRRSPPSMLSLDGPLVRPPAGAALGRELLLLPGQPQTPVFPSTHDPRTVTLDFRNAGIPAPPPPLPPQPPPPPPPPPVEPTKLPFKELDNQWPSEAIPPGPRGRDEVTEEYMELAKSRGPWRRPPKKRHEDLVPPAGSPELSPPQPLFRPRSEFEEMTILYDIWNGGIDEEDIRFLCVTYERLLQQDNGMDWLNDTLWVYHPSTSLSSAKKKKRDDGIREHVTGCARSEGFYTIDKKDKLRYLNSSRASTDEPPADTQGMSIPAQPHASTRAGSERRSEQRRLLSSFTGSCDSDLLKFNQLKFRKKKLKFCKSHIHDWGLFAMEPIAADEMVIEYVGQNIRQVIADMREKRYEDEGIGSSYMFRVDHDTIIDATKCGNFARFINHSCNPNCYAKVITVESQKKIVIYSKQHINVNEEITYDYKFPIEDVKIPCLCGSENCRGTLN

[15] = target: Histone-lysine N-methyltransferase SETD1A (Homo sapiens) (UniProt O15047); test: Inhibition of SET1a (unknown origin) H3K4 methyltransferase activity using biotinyl-H3 peptide (1 to 21 residues) and using [3H]-S adenosylmethionine as methyl donor up to 100 uM after 1 hr by scintillation counting
MV4-11 [16] = test: Cytotoxicity against human MV4-11 cells harboring MLL-AF4 fusion protein assessed as cell growth inhibition at 0.69 uM after 4 days by WST8 assay; format: functional; conditions: MV4-11, 96 h, read-out: GI
[17] = Stability of compound in cell culture media at 0.5 mM after 7 days by Waters ACQUITY UPLC analysis
MV4-11 [18] = test: Cytotoxicity against human MV4-11 cells harboring MLL-AF4 fusion protein assessed as cell growth inhibition at […] after 7 days by WST8 assay; format: functional; conditions: MV4-11, 168 h, read-out: GI
MOLM-13 [19] = test: Cytotoxicity against human MOLM13 cells harboring MLL-AF9 fusion protein assessed as cell growth inhibition after 7 days by WST8 assay; format: functional, cell-based; conditions: MOLM-13, 168 h
Outline: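 Long-term treatment of MOLM-13 plated at 5 × 10^4 cells/mL. Viability measured by WST-8 on day 4. Then 10% of viable cells were moved to fresh medium at the same compound concentration and cultured 3 more days, with viability read again on day 7.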

MV4-11 [20] = test: Cytotoxicity against human MV4-11 cells harboring MLL-AF4 fusion protein assessed as cell growth inhibition after 7 days by WST8 assay; format: functional, cell-based; conditions: MV4-11, 168 h
Outline: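 MV4-11 cells (MLL-AF4) plated at 5 × 10^4 cells/mL and treated with the compound. WST-8 viability was read on day 4. Then 10% of viable cells were moved to fresh medium with the same compound concentrations and cultured 3 more days. The day-7 read was also by WST-8.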

MOLM-13 [21] = test: Cytotoxicity against human MOLM13 cells harboring MLL-AF9 fusion protein assessed as cell growth inhibition at 0.38 uM after 4 days by WST8 assay; format: functional; conditions: MOLM-13, 96 h, read-out: GI

Structure (SMILES)	IC50 (MV4-11 [1]) [nM]	IC50 (MOLM-13 [2]) [nM]	IC50 (HL-60) [nM]	IC50 [3] [nM]	IC50 [4] [nM]	Ki [4] [nM]	half-life [5] [h]	half-life [6] [h]	half-life [7] [h]	other results
CC[C@@H]1NC(=O)[C@H](CCCNC(=N)NC)NC(=O)[C@](C)(NC(=O)C(C)C)CCCCNC(=O)[C@@H](c2ccccc2)NC1=O (Isobutyryl-[d(αMeK)][Arg(Me)][Abu][dPhg]; lactam 1-C)	4300	3600	> 100000	452	1.1	< 1	–	–	–	–
CC[C@H]1NC(=O)[C@@H](CCCNC(=N)N)NC(=O)[C@@](C)(NC(=O)C(C)C)CCCCNC(=O)[C@H](c2ccccc2)NC1=O	> 100000	> 100000	> 100000	–	–	–	–	–	–	–
CC[C@@H]1NC(=O)[C@H](CCCNC(=N)N)NC(=O)[C@H](NC(=O)C(C)C)CCCCNC(=O)[C@@H](c2ccccc2)NC1=O (Isobutyryl-[dK]R[Abu][dPhg]; lactam 1-C)	> 100000	> 100000	> 100000	> 10000	298	60.3	–	–	–	–
CC[C@@H]1NC(=O)[C@H](CCCNC(=N)N)NC(=O)[C@](C)(NC(=O)C(C)C)CCCCN(C)C(=O)[C@@H](c2ccccc2)NC1=O.O=C(O)C(F)(F)F	–	–	–	190	1.6	< 1	> 1	> 1	> 1	–
CC[C@@H]1NC(=O)[C@H](CCCNC(=N)N)NC(=O)[C@](C)(NC(=O)C(C)C)CCCNC(=O)[C@@H](c2ccccc2)NC1=O.O=C(O)C(F)(F)F	1290	1280	46800	84.8	0.97	< 1	> 1	> 1	> 1	Ratio IC50 [8]: >30; Ratio IC50 [9]: >30
CC[C@@H]1NC(=O)[C@H](CCCN/C(=N/C)NC)NC(=O)[C@](C)(NC(=O)C(C)C)CCCCNC(=O)[C@@H](c2ccccc2)NC1=O (Isobutyryl-[d(αMeK)][Arg(Me2s)][Abu][dPhg]; lactam 1-C)	15200	31500	84800	1260	2.4	< 1	–	–	–	–
CC[C@@H]1NC(=O)[C@H](CCCNC(=N)NC)NC(=O)[C@](C)(NC(=O)C(C)C)CCNC(=O)[C@H](c2ccccc2)NC1=O	35000	14300	–	477	2	< 1	–	–	–	–
CC[C@@H]1NC(=O)[C@H](CCCNC(=N)N)NC(=O)[C@](C)(NC(=O)C(C)C)CCNC(=O)[C@@H](c2ccccc2)NC1=O.O=C(O)C(F)(F)F	460	280	17400	12.6	1.08	< 1	> 1	> 1	> 1	Ratio IC50 [8]: >30; Ratio IC50 [9]: >30
CC[C@@H]1NC(=O)[C@H](CCCNC(=N)N)NC(=O)[C@](C)(NC(=O)C(C)C)CCCCCNC(=O)[C@@H](c2ccccc2)NC1=O	15100	37600	> 100000	1530	2.6	< 1	–	–	–	–
CC[C@@H]1NC(=O)[C@H](CCCNC(=N)N)NC(=O)[C@](C)(NC(=O)C(C)C)CCCCN(C)C(=O)[C@@H](c2ccc(F)cc2)NC1=O.O=C(O)C(F)(F)F	5200	16200	60000	138	1.6	< 1	> 1	> 1	> 1	–
CC[C@@H]1NC(=O)[C@H](CCCNC(=N)N)NC(=O)[C@H](NC(=O)C(C)C)CCNC(=O)[C@@H](c2ccccc2)NC1=O (Isobutyryl-[dDab]R[Abu][dPhg]; lactam 1-C)	43400	42800	> 100000	1800	6.2	0.8	–	–	–	–
CC[C@@H]1NC(=O)[C@H](CCCNC(=N)NC)NC(=O)[C@](C)(NC(=O)C(C)C)CCNC(=O)[C@@H](c2ccccc2)NC1=O.O=C(O)C(F)(F)F	250	210	8560	12.7	0.9	< 1	> 1	> 1	> 1	inhibition [10]: inactive; inhibition [11]: inactive; inhibition of growth at 0.1 µM (MOLM-13 [12]): > 95%; inhibition [13]: inactive; inhibition [14]: inactive; inhibition [15]: inactive; inhibition of growth at 0.69 µM (MV4-11 [16]): 75%; Stability [17]: Stable; inhibition of growth at […] (MV4-11 [18]): > 95%; Ratio IC50 [8]: >30; IC50 (MOLM-13 [19]): 100 nM; IC50 (MV4-11 [20]): 290 nM; inhibition of growth at 0.38 µM (MOLM-13 [21]): 75%; Ratio IC50 [9]: >30
CC[C@@H]1NC(=O)[C@H](CCCNC(=N)N)NC(=O)[C@](C)(NC(=O)C(C)C)CCCCNC(=O)[C@@H](c2ccccc2)NC1=O.O=C(O)C(F)(F)F	–	–	> 100000	–	–	–	> 1	> 1	> 1	–
CCC(CC)(NC(=O)C(C)C)C(=O)N[C@@H](CCCNC(=N)N)C(=O)NC1(C(=O)NC(c2ccccc2)c2ccccc2)CCCC1	–	–	–	–	–	–	0.567	0.733	0.0667	–
CC[C@@H]1NC(=O)[C@H](CCCNC(=N)N)NC(=O)[C@H](NC(=O)C(C)C)CCCNC(=O)[C@@H](c2ccccc2)NC1=O (Isobutyryl-[dOrn]R[Abu][dPhg]; lactam 1-C)	> 100000	> 100000	> 100000	> 10000	164	32.9	–	–	–	–
CC[C@@H]1NC(=O)[C@H](CCCNC(=N)N)NC(=O)[C@](C)(NC(=O)C(C)C)CCCCN(C)C(=O)[C@@H](c2ccc(Cl)cc2)NC1=O.O=C(O)C(F)(F)F	–	–	–	124	1.5	< 1	> 1	> 1	> 1	–
CC[C@@H]1NC(=O)[C@H](CCCNC(=N)N)NC(=O)[C@H](NC(=O)C(C)C)CNC(=O)[C@@H](c2ccccc2)NC1=O (Isobutyryl-[dDap]R[Abu][dPhg]; lactam 1-C)	–	–	–	> 10000	1190	242	–	–	–	–
